Results on 27 compounds are retold here after ChEMBL document CHEMBL4765329, “Exploration of carbamide derived pyrimidine-thioindole conjugates as potential VEGFR-2 inhibitors with anti-angiogenesis effect” (Eur J Med Chem, 2020).

The term IC50 denotes the point on the concentration scale where inhibition reaches its midpoint.

SMILES strings stand for the structures. The source made the active and inactive calls. The calls are words filed in the database; no cut-off is given here. Some results are limits rather than exact numbers.

Assay [1] relates to MDA-MB-231. Nature of the assay: cells. The conditions noted are these: Homo sapiens, MDA-MB-231, 72 h.
Assay [2] has as its system PC-3. The assay can be described thus: cells. The conditions noted are these: Homo sapiens, PC-3, 72 h.
Assay [3] has as its system HepG2. Nature of the assay: cells. The conditions noted are these: Homo sapiens, HepG2, 72 h.
For assay [4], the system named is A549. Nature of the assay: cells. The conditions noted are these: Homo sapiens, A549, 72 h.
In assay [5] the test system is MDA-MB-231. Nature of the assay: Induction of mitochondrial membrane potential loss in human MDA-MB-231 cells assessed as generation of ROS at 5 uM measured after 48 hrs by carboxy […] stain based flow cytometry assay relative to control. In kind it is functional, cell-based. The method in brief:
(§1)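 MDA-MB-231 cells were treated at several doses and stained with carboxy-H2DCFDA. ROS were read as green DCF fluorescence relative to untreated control.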

Assay [6] concerns MDA-MB-231. Nature of the assay: Induction of mitochondrial membrane potential loss in human MDA-MB-231 cells assessed as increase in depolarised cells measured after 48 hrs by JC-1 stain based flow cytometry assay relative to control. In kind it is functional, cell-based. The conditions noted are these: dose 2.5-5 µM. The method in brief:
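MDA-MB-231 cells were treated at 2.5 and 5 µM and stained with JC-1. Depolarised mitochondria were scored by green monomer signal and healthy mitochondria by red J-aggregates, against control.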

The test system of assay [7] is MDA-MB-231. Nature of the assay: Induction of apoptosis in human MDA-MB-231 cells assessed as induction of morphological changes by measuring chromatin condensation measured after 48 hrs by Hoechst stain based flourescence assay in relative to control. Format: functional, cell-based. The conditions noted are these: dose 2.5-5 µM. The gist of the method: (§2)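 MDA-MB-231 cells were treated at 2.5 and 5 µM and stained with Hoechst. Nuclei were examined by fluorescence for chromatin condensation, nuclear shrinkage, and pyknotic or fragmented nuclei against untreated control.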

Assay [8] relates to MDA-MB-231. The assay can be described thus: Induction of mitochondrial membrane potential loss in human MDA-MB-231 cells assessed as generation of ROS at 2.5 uM measured after 48 hrs by carboxy […] stain based flow cytometry assay relative to control. Format: functional, cell-based. The method in brief: as §1
Assay [9] concerns MDA-MB-231. Nature of the assay: Induction of apoptosis in human MDA-MB-231 cells assessed as induction of morphological changes by measuring nuclear shrinkage and fragmentation in nucleus measured after 48 hrs by Hoechst stain based flourescence assay in relative to control. Format: functional, cell-based. The conditions noted are these: dose 2.5-5 µM. The method in brief:
as §2

Assay [10] relates to MDA-MB-231. Nature of the assay: Antimigratory activity against human MDA-MB-231 cells assessed as inhibition of cell migration at 5 uM measured after 24 hrs by phase contrast microscope based wound healing assay. In kind it is functional. The method in brief: (§3)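 Confluent MDA-MB-231 monolayers (DMEM, 10% FBS) were scratched with a sterile pipette tip and then treated. Wound closure was imaged by phase contrast microscopy after 24 h and compared with untreated control.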

For assay [11], the system named is HUVEC. The assay can be described thus: Antiangiogenic activity against human HUVEC cells assessed as inhibition of tube formation measured after 16 hrs by matrigel based tube formation assay. Format: functional, cell-based. The conditions noted are these: dose 2.5-5 µM. The method in brief:
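HUVECs were plated on Matrigel with 2.5 and 5 μM test agent, alongside a reference VEGFR-2 inhibitor. Tube networks were imaged, and quantification covered cell-covered area, tube length, branching points and total loops.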

The test system of assay [12] is HUVEC. Nature of the assay: Antimigratory activity against human HUVEC cells assessed as inhibition of cell invasion measured by inverted fluorescence microscope based transwell assay. Format: functional. The conditions noted are these: dose 2.5-5 µM. The gist of the method:
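A Boyden chamber (transwell) invasion assay used HUVECs passing through Matrigel and a membrane barrier. Treatment was 2.5 and 5 µM, with a reference VEGFR-2 inhibitor as standard. Invaded cells on the bottom side were compared with untreated control.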

In assay [13] the test system is MDA-MB-231. Nature of the assay: Antimigratory activity against human MDA-MB-231 cells assessed as inhibition of cell migration at 2.5 uM measured after 24 hrs by phase contrast microscope based wound healing assay. Format: functional. The gist of the method:
as §3

In the case of `O=C(Nc1ccccc1)Nc1nc(Nc2ccccc2)cc(Sc2c[nH]c3ccccc23)n1`, the IC50 is 35.9 µM in assay [1], 26.4 µM in assay [2], 14.4 µM in assay [3] and greater than 50 µM in assay [4].
On the same counts, the results for `O=C(Nc1ccccc1)Nc1nc(Sc2c[nH]c3ccccc23)cc(N2CCCCC2)n1` are 8.13 µM, 12.1 µM, 20.9 µM and 33.1 µM.
On the same counts, the results for `O=C(Nc1ccccc1)Nc1nc(NC2CC2)cc(Sc2c[nH]c3ccccc23)n1` are 7.86 µM, 17.5 µM, 14.3 µM and greater than 50 µM.
With `O=C(Nc1ccccc1)Nc1nc(Sc2c[nH]c3ccccc23)cc(N2CCCC2)n1`, the IC50 in assay [1] came to 7.89 µM; in [2] it was 14.9 µM; in assay [3], 11.4 µM; in assay [4], 21.2 µM.
The like results for `COc1ccc(NC(=O)Nc2nc(Sc3c[nH]c4ccccc34)cc(N3CCOCC3)n2)cc1` were, in that order, 7.94 µM, 12.5 µM, 10.3 µM and 33.4 µM.
Take `Cc1cc(Cl)ccc1NC(=O)Nc1nc(Sc2c[nH]c3ccccc23)cc(N2CCCC2)n1`: the IC50 in assay [1] was determined as 9.44 µM; in assay [2], 12.9 µM; in assay [3] it was 7.15 µM; in assay [4], 8.93 µM.
On to `Cc1ccc(C)c(NC(=O)Nc2nc(Sc3c[nH]c4ccccc34)cc(N3CCCCC3)n2)c1`, for which the result in assay [5], in [6] and in [8] was Active. Moreover, the values for the IC50 in assay [2], in assay [3] and in assay [4] were greater than 50 µM, 6.44 µM and 25.4 µM, respectively. Also, the Activity entry in assay [7] and in assay [9] was “Dose-dependent effect” in each case.
For `COc1ccc(NC(=O)Nc2nc(Sc3c[nH]c4ccccc34)cc(N3CCN(Cc4ccccc4)CC3)n2)cc1`, the IC50 in assay [1] turned out to be 8.92 µM; in assay [2] it was 16.7 µM; in [3], 21.4 µM; in [4] it was 42.3 µM.
The like results for `Cc1cc(Cl)ccc1NC(=O)Nc1nc(Sc2c[nH]c3ccccc23)cc(N2CCN(c3ccccn3)CC2)n1` were, in that order, 34.7 µM, 19.8 µM, 7.64 µM and greater than 50 µM.
On the same counts, the results for `COc1ccc(NC(=O)Nc2nc(Sc3c[nH]c4ccccc34)cc(N3CCN(c4ccccn4)CC3)n2)cc1` are 28.4 µM, 33.4 µM, 11.4 µM and greater than 50 µM.
The like results for `Cc1cc(Cl)ccc1NC(=O)Nc1nc(Sc2c[nH]c3ccccc23)cc(N2CCOCC2)n1` were, in that order, 8.65 µM, 33.8 µM, 8.26 µM and greater than 50 µM.
In the case of `Cc1ccc(C)c(NC(=O)Nc2nc(Sc3c[nH]c4ccccc34)cc(N3CCN(Cc4ccccc4)CC3)n2)c1`, the IC50 was 19 µM in [1], 17.3 µM in [2], 16.4 µM in assay [3] and greater than 50 µM in [4].
With `CNC(=O)c1cc(Oc2ccc(NC(=O)Nc3ccc(Cl)c(C(F)(F)F)c3)cc2)ccn1` [SORAFENIB], the inhibition result in assay [10] and in assay [13] was “Active” each time. The IC50 worked out at 11.8 µM in assay [1], 9.77 µM in [2] and 5.78 µM in assay [3]. In addition, the inhibition entry in [11] and in assay [12] was “Dose-dependent effect” in each case.
Consider `COc1ccc(NC(=O)Nc2nc(Nc3cc(OC)cc(OC)c3)cc(Sc3c[nH]c4ccccc34)n2)cc1`, for which the IC50 in [1] was 9.46 µM; in assay [2] it was 15.1 µM; in [3] it was 17.4 µM; in assay [4], greater than 50 µM.
On the same counts, the results for `COc1ccc(NC(=O)Nc2nc(Sc3c[nH]c4ccccc34)cc(N3CCCC3)n2)cc1` are 13.1 µM, 21.5 µM, 20.3 µM and 11.8 µM.
The like results for `Cc1cc(Cl)ccc1NC(=O)Nc1nc(Sc2c[nH]c3ccccc23)cc(N2CCN(Cc3ccccc3)CC2)n1` were, in that order, 22.1 µM, 22.4 µM, 11.7 µM and greater than 50 µM.
Consider `O=C(Nc1ccccc1)Nc1nc(Sc2c[nH]c3ccccc23)cc(N2CCOCC2)n1`, for which the IC50 in [1] was determined as 12.1 µM; in assay [2] it was 14.1 µM; in [3], 7.14 µM; in [4] it was 26.1 µM.
On the same counts, the results for `Cc1ccc(NC(=O)Nc2nc(Nc3ccccc3)cc(Sc3c[nH]c4ccccc34)n2)cc1` are 13.4 µM, 18.4 µM, 14.9 µM and 23.4 µM.
On the same counts, the results for `O=C(Nc1ccccc1)Nc1nc(Sc2c[nH]c3ccccc23)cc(N2CCN(Cc3ccccc3)CC2)n1` are 10.2 µM, 42.5 µM, 8.16 µM and greater than 50 µM.
The like results for `Cc1cc(Cl)ccc1NC(=O)Nc1nc(Nc2ccccc2)cc(Sc2c[nH]c3ccccc23)n1` were, in that order, 17.1 µM, 41.9 µM, 8.37 µM and greater than 50 µM.
Take `O=C(Nc1ccc(Cl)cc1)Nc1nc(Sc2c[nH]c3ccccc23)cc(N2CCOCC2)n1`: the IC50 in assay [1] is 6.93 µM; in assay [2], 28.4 µM; in assay [3] it was 22.5 µM; in [4], 21.8 µM.
On the same counts, the results for `COc1cc(NC(=O)Nc2nc(Nc3cc(OC)cc(OC)c3)cc(Sc3c[nH]c4ccccc34)n2)cc(OC)c1` are greater than 50 µM, 11.6 µM, 24.8 µM and greater than 50 µM.
For `Cc1cc(Cl)ccc1NC(=O)Nc1nc(NC2CC2)cc(Sc2c[nH]c3ccccc23)n1`, the IC50 stood at 14.6 µM in assay [1], 11.1 µM in assay [2], 9.74 µM in assay [3] and 31.5 µM in assay [4].
With `O=C(Nc1ccccc1)Nc1nc(Sc2c[nH]c3ccccc23)cc(N2CCN(c3ccccn3)CC2)n1`, the IC50 in [1] turned out to be 19.5 µM; in assay [2], 21.6 µM; in assay [3], 8.93 µM; in assay [4], 30.2 µM.
The like results for `O=C(Nc1ccc(Cl)cc1)Nc1nc(Sc2c[nH]c3ccccc23)cc(N2CCCCC2)n1` were, in that order, 10.1 µM, 42.5 µM, 14.8 µM and 18.6 µM.
The like results for `O=C(Nc1ccccc1)Nc1nc(Nc2ccc(Cl)cc2)cc(Sc2c[nH]c3ccccc23)n1` were, in that order, 10.3 µM, 32.3 µM, 12.6 µM and 48.4 µM.
On the same counts, the results for `COc1ccc(NC(=O)Nc2nc(Sc3c[nH]c4ccccc34)cc(N3CCCCC3)n2)cc1` are 7.26 µM, 17.4 µM, 17.1 µM and 13.5 µM.
